One block for each molecule: values may come before it. Activity calls are given as the source filed them. No cut-off for these calls is given here.
How the values were obtained:
[1] = Induction of nitroxyl release in 7.5% DMSO and 92.5% phosphate buffer at pH 7.4 at 200 uM after 2 hrs by LC-MS analysis; assay type: physicochemical; conditions: pH 7.4, 2 h
Outline: (§1)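 Donor at 200 μM with 1 mM trapping phosphine in 7.5% DMSO/92.5% phosphate buffer pH 7.4, 37 °C, with 5.05 μM 4-hydroxybenzophenone internal standard. Quenched with H₂O₂ after 2 or 48 h, dried, taken up in MeOH. HNO-derived amide quantified by LC–MS (ESI negative) from a standard curve; percent of 1 mol HNO/mol; mean of triplicates.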

[2] = Induction of nitroxyl release in 7.5% DMSO and 92.5% phosphate buffer at pH 7.4 at 200 uM after 48 hrs by LC-MS analysis; assay type: physicochemical; conditions: pH 7.4, 48 h; outline: as §1
[3] = system: Heart; test: Positive inotropic activity in C57BL/6 mouse Langendorff perfused heart assessed as rate of contraction at 100 uM measured for 20 mins; assay type: functional
Outline: (§2)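 Hearts from C57BL/6 mice perfused with Krebs-Henseleit buffer. After 20 min stabilisation with buffer, hearts were perfused with test compound (100 μM) or isoproterenol (100 μM, positive inotropic control) for 20 min. Heart rate, diastolic and systolic rates, and left ventricular developed pressure were recorded. Baseline contractile function was measured as LVDP.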

[4] = system: Heart; test: Effect on heart rate in C57BL/6 mouse Langendorff perfused heart at 100 uM measured for 20 mins; assay type: ADME, tissue-based
Outline: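 C57BL/6 mouse hearts perfused with Krebs–Henseleit buffer, stabilized 20 min, then perfused 20 min with compound at 100 μM; isoproterenol 100 μM as positive inotropic control. Heart rate, LVDP and rates of contraction and relaxation recorded.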

[5] = system: Heart; test: Positive inotropic activity in C57BL/6 mouse Langendorff perfused heart assessed as rate of relaxation at 100 uM measured for 20 mins; assay type: functional; outline: as §2
[6] = system: Heart; test: Positive inotropic activity in C57BL/6 mouse Langendorff perfused heart assessed as left ventricular developed pressure at 100 uM measured for 20 mins; assay type: functional; outline: as §2
[7] = Induction of nitrous oxide release in MeOH/TBS buffer at pH 7.4 at 25 mM after 0.5 hrs by gas chromatographic analysis; assay type: physicochemical; conditions: pH 7.4, 0.5 h, 25000 µM
Outline: (§3)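 Compound (0.04 mmol, 25 mM) in a sealed, inert-gas-flushed flask with 0.8 mL solvent: MeOH plus 500 mM Tris (0.2 mM EDTA), 1:1, at pH 7.4 or 10.0, ± 50 mM GSH, 37 °C. Headspace N₂O measured by GC with electron-capture detection against a standard curve. Yield assumes 2 HNO → 1 N₂O; mean of n = 3; pH-10 runs ended near pH 9.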

[8] = Induction of nitrous oxide release in MeOH/TBS buffer at pH 7.4 at 25 mM after 2 hrs by gas chromatographic analysis in presence of glutathione; assay type: physicochemical; conditions: pH 7.4, 2 h, 25000 µM; outline: as §3
[9] = Induction of nitrous oxide release in MeOH/TBS buffer at pH 7.4 at 25 mM after 0.5 hrs by gas chromatographic analysis in presence of glutathione; assay type: physicochemical; conditions: pH 7.4, 0.5 h, 25000 µM; outline: as §3
[10] = Induction of nitrite release in phosphate buffer at pH 7.4 at 50 uM after 1.5 hrs by Griess reaction; assay type: physicochemical; conditions: pH 7.4, 1.5 h
Outline: (§4)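 Compound at 50 μM was incubated 1.5 h at 37 °C in phosphate buffer pH 7.4 or Tris buffer pH 10.0, both containing 5% DMSO. Nitrite was measured by Griess reaction and expressed as percent of the initial compound concentration; mean of n = 3.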

[11] = Induction of nitrous oxide release in MeOH/TBS buffer at pH 7.4 at 25 mM after 48 hrs by gas chromatographic analysis in presence of glutathione; assay type: physicochemical; conditions: pH 7.4, 48 h, 25000 µM; outline: as §3
[12] = Induction of nitrous oxide release in MeOH/TBS buffer at pH 10 at 25 mM after 2 hrs by gas chromatographic analysis; assay type: physicochemical; conditions: pH 10, 2 h, 25000 µM; outline: as §3
[13] = Induction of nitrous oxide release in MeOH/TBS buffer at pH 10 at 25 mM after 0.5 hrs by gas chromatographic analysis in presence of glutathione; assay type: physicochemical; conditions: pH 10, 0.5 h, 25000 µM; outline: as §3
[14] = Half life in phosphate buffer at pH 7.4 by spectrophotometric method; assay type: physicochemical
Outline: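 Decay followed by loss of diazeniumdiolate absorbance near 245 nm in pH 7.4 phosphate buffer with 5% DMSO at 37 °C. Half-life obtained from linear regression of ln(A_t − A_∞) against time.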

[15] = Induction of nitrite release in phosphate buffer at pH 10 at 50 uM after 1.5 hrs by Griess reaction; assay type: physicochemical; conditions: Tris buffer, pH 10, 1.5 h, in the assay text read “Tris buffer” for “phosphate buffer”; outline: as §4
[16] = Induction of nitrous oxide release in MeOH/TBS buffer at pH 10 at 25 mM after 2 hrs by gas chromatographic analysis in presence of glutathione; assay type: physicochemical; conditions: pH 10, 2 h, 25000 µM; outline: as §3
[17] = Induction of nitrous oxide release in MeOH/TBS buffer at pH 10 at 25 mM after 0.5 hrs by gas chromatographic analysis; assay type: physicochemical; conditions: pH 10, 0.5 h, 25000 µM; outline: as §3
[18] = Induction of nitrous oxide release in MeOH/TBS buffer at pH 7.4 at 25 mM after 2 hrs by gas chromatographic analysis; assay type: physicochemical; conditions: pH 7.4, 2 h, 25000 µM; outline: as §3
[19] = Induction of nitrous oxide release in MeOH/TBS buffer at pH 7.4 at 25 mM after 48 hrs by gas chromatographic analysis; assay type: physicochemical; conditions: pH 7.4, 48 h, 25000 µM; outline: as §3
[20] = system: Mus musculus; test: Antihypertensive activity in C57 mouse assessed as reduction of diastolic blood pressure at 22.5 mg/kg, po after 1 to 6 hrs relative to control; assay type: functional, organism-based; design: dose 22.5 mg/kg; conditions: Artery, in the assay text read “after 3 to 6 hrs” for “after 1 to 6 hrs”
Outline: (§5)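 Conscious C57 black mice dosed orally at 22.5 mg/kg (60.345 μmol/kg), vehicle water with 1% methylcellulose; vehicle-only controls (n = 6), treated n = 4 at 1 h, 5 at 3 h, 6 at 6 h. Noninvasive BP (systolic, diastolic; mean = average of the two) and heart rate read at 1, 3, 6 h; each value is the average of three consecutive readings per mouse.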

[21] = system: Mus musculus; test: Antihypertensive activity in C57 mouse assessed as reduction of mean blood pressure at 22.5 mg/kg, po after 1 hr relative to control; assay type: functional; outline: as §5
[22] = system: Mus musculus; test: Antihypertensive activity in C57 mouse assessed as reduction of mean blood pressure at 22.5 mg/kg, po after 3 hrs relative to control; assay type: functional; outline: as §5
[23] = system: Mus musculus; test: Effect on heart rate in C57 mouse at 22.5 mg/kg, po after 1 hr relative to control; assay type: ADME, organism-based; design: dose 22.5 mg/kg, route oral; conditions: in vivo; outline: as §5
[24] = system: Mus musculus; test: Antihypertensive activity in C57 mouse assessed as reduction of systolic blood pressure at 22.5 mg/kg, po after 6 hrs relative to control; assay type: functional, Artery; outline: as §5
[25] = system: Mus musculus; test: Effect on heart rate in C57 mouse at 22.5 mg/kg, po after 3 hrs relative to control; assay type: ADME, organism-based; design: dose 22.5 mg/kg, route oral; conditions: in vivo; outline: as §5
[26] = system: Mus musculus; test: Effect on heart rate in C57 mouse at 22.5 mg/kg, po after 6 hrs relative to control; assay type: ADME, organism-based; design: dose 22.5 mg/kg, route oral; conditions: in vivo; outline: as §5
[27] = system: Mus musculus; test: Antihypertensive activity in C57 mouse assessed as reduction of systolic blood pressure at 22.5 mg/kg, po after 3 hrs relative to control; assay type: functional, Artery; outline: as §5
[28] = system: Mus musculus; test: Antihypertensive activity in C57 mouse assessed as reduction of mean blood pressure at 22.5 mg/kg, po after 6 hrs relative to control; assay type: functional; outline: as §5
[29] = system: Mus musculus; test: Antihypertensive activity in C57 mouse assessed as reduction of systolic blood pressure at 22.5 mg/kg, po after 1 hr relative to control; assay type: functional, Artery; outline: as §5

Structure (SMILES): [Na+].[Na+].[O-][N+]([O-])=NO [ANGELI'S SALT]
Activity [1]: 85.9% | Activity [2]: 85.7%

Structure (SMILES): CC(C)NCC(O)c1ccc(O)c(O)c1 (configuration not stated) [ISOPROTERENOL]
Activity [3]: 5330 cmH2O/ms | Activity [4]: 334 bpm | Activity [5]: -5882 cmH2O/ms | Activity [6]: 157 cmH2O

Structure (SMILES): CC(C)N/[N+]([O-])=N/OCS(C)(=O)=O
Activity [1]: 0.31% | Activity [10]: 0.4% | Activity [2]: 4% | Activity [15]: 4.6%

Structure (SMILES): CC(C)N(C(=O)OC(C)(C)C)/[N+]([O-])=N/OCCS(C)(=O)=O
Activity [1]: 5.1% | Activity [10]: 28.6% | Activity [2]: 7.2% | Activity [15]: 25.4%

Second part, led by results:

Activity [1]: 46.2% | Activity [7]: 5.9% | Activity [8]: 0.5% | Activity [9]: 0.4% | Activity [10]: 0.8% | Activity [11]: 1.8% | Activity [12]: 62.9% | Activity [2]: 51.3% | Activity [13]: 17.3% | half-life [14]: 8.9 h | Activity [15]: 10.4% | Activity [16]: 29% | Activity [17]: 52.6% | Activity [18]: 12.9% | Activity [19]: 33.5%
Structure (SMILES): CONS(=O)(=O)CCO/N=[N+](\[O-])NC(C)C

Activity [7]: 1.4% | Activity [8]: 0.4% | Activity [9]: 0.2% | Activity [10]: 10.6% | Activity [11]: 0.2% | Activity [12]: 15.1% | Activity [13]: 1.2% | half-life [14]: 17.1 h | Activity [15]: 42% | Activity [16]: 1.3% | Activity [17]: 16.7% | Activity [18]: 1.9% | Activity [19]: 1.9%
Structure (SMILES): COS(=O)(=O)CCO/N=[N+](\[O-])NC(C)C

Activity [1]: 47.3% | Activity [7]: 3.8% | Activity [8]: 0.4% | Activity [9]: 0.3% | Activity [10]: 6% | Activity [11]: 0.8% | Activity [12]: 61.3% | Activity [2]: 55.4% | Activity [13]: 24.2% | half-life [14]: 6.6 h | Activity [15]: 24% | Activity [16]: 30.3% | Activity [17]: 56.8% | Activity [18]: 9.7% | Activity [19]: 27.5%
Structure (SMILES): CC(C)N/[N+]([O-])=N/OCCS(=O)(=O)NOCc1ccccc1

half-life [14]: 0.683 h
Structure (SMILES): CC(=O)OCO/N=[N+](\[O-])NC(C)C

Activity [1]: 51.2% | Activity [7]: 0.5% | Activity [8]: 0.9% | Activity [9]: 1.3% | Activity [10]: 1.8% | Activity [11]: 0.1% | Activity [12]: 62.2% | Activity [2]: 61.4% | Activity [13]: 0.4% | half-life [14]: 15.3 h | Activity [15]: 26% | Activity [16]: 2.2% | Activity [17]: 52.9% | Activity [18]: 1.6% | Activity [19]: 10.4%
Structure (SMILES): CC(C)N/[N+]([O-])=N/OCCS(C)(=O)=O
Activity [20]: Active | mean blood pressure [21]: 95.4 mmHg | mean blood pressure [22]: 83.6 mmHg | Activity [23]: 531 bpm | Activity [3]: 5698 cmH2O/ms | Activity [4]: 269 bpm | systolic blood pressure [24]: 114.4 mmHg | Activity [25]: 488 bpm | Activity [26]: 442 bpm | systolic blood pressure [27]: 103.4 mmHg | mean blood pressure [28]: 87.5 mmHg | systolic blood pressure [29]: 120.2 mmHg | Activity [5]: -5330 cmH2O/ms | Activity [6]: 187 cmH2O

Activity [1]: 5.4% | Activity [7]: 9.4% | Activity [8]: 7.4% | Activity [9]: 6.1% | Activity [10]: 62% | Activity [11]: 6.8% | Activity [12]: 5.7% | Activity [2]: 5.1% | Activity [13]: 8.5% | half-life [14]: 0.0383 h | Activity [15]: 36% | Activity [16]: 9.5% | Activity [17]: 5.9% | Activity [18]: 8.3% | Activity [19]: 7%
Structure (SMILES): CC(C)N[N+]([O-])=N[O-].[Na+]
